# Assay results pooled from the literature.
# Organism: Plasmodium falciparum
# Effect on: parasite growth
Structure (SMILES),assay,test system,setting,endpoint,value
O=C(Nc1c(F)cccc1C(=O)O)c1ccc(-c2ccccc2)cc1,,NF54,"2 µM, 48 h, gametocyte",inhibition,38.8%
Cc1ccc(Nc2ccnc3cc(-c4ccc(S(=O)(=O)N5CCN(C)CC5)cc4)ccc23)cc1Cl,,D6,"drug-resistant strain, blood stage",EC50,64 nM
CCn1cc(-c2nc(C)no2)c(=O)c2cc(F)c(N3CCC(C)CC3)cc21,,3D7,blood stage,EC50,7.62 nM
O=C(Nc1cc(F)ccc1C(=O)O)c1ccc(-c2ccccc2)cc1,,NF54,"2 µM, 48 h, gametocyte",inhibition,13.8%
c1ccc2sc(-c3ccnc(Nc4ccc(CN5CCC(N6CCCC6)CC5)cc4)n3)cc2c1,SYBR Green,3D7,"1 µM, blood stage",inhibition,> 75%
COc1ccc(Nc2ccnc3cc(Nc4nccc(N5CCN(C)CC5)n4)ccc23)cc1Cl,,D6,"drug-resistant strain, blood stage",EC50,99 nM
CCN(CC)CCCC(C)Nc1ccnc2cc(Cl)ccc12 (centres unmarked),,D6,"72 h, blood stage",IC50,0.01 µg/mL
Cc1ccc(-c2ccccc2C(=O)Nc2c(C)cccc2C(=O)O)cc1,,NF54,"2 µM, 48 h, gametocyte",inhibition,55%
COc1cnc(Nc2ccnc3cc(-c4ccc(S(=O)(=O)N5CCN(C)CC5)cc4)ccc23)cn1,,D6,"drug-resistant strain, blood stage",EC50,130 nM
CCNC(=O)c1cn(CC)c2cc(N3CCC(C)CC3)c(F)cc2c1=O,,3D7,"72 h, blood stage",EC50,477 nM
CN1CCN(c2ncc(-c3ccc4c(Nc5cnccn5)ccnc4c3)cn2)CC1,,D6,"drug-resistant strain, blood stage",EC50,26 nM
CCCC1CCN(c2cc3c(cc2F)c(=O)c(-c2nc(C)no2)cn3CC)CC1,,3D7,"72 h, blood stage",EC50,8 nM
CN1CCN(S(=O)(=O)c2ccc(-c3ccc4c(Nc5ccc6[nH]nnc6c5)ccnc4c3)cc2)CC1,,D6,"drug-resistant strain, blood stage",EC50,27 nM
CCn1cc(-c2nc(C)no2)c(=O)c2cc(F)c(N3CCC(C)(C)CC3)cc21,,3D7,"72 h, blood stage",EC50,1480 nM
CCN(CC)CCCC(C)Nc1ccnc2cc(Cl)ccc12 (centres unmarked),,NF54,blood stage,IC50,8 nM
CCOC(=O)c1cn(CC)c2cc(N3CCC(C)CC3)c(F)cc2c1=O,,3D7,"72 h, blood stage",EC50,28 nM
O=C(Nc1ccc(F)cc1C(=O)O)c1ccc(-c2ccccc2)cc1,SYBR Green,NF54,"10 µM, 96 h, blood stage",inhibition,12.7%
